The list is not random: actives were taken first. Their share in the collection is about 4.1%.
RGS4 inh = inhibitors of human RGS4 | P49798 | HEK293 M3R/RGS4 inducible, Fluo-4 calcium flux; hits give high values; triggered by carbachol at its EC20 | B-score at 10 µM | 0.45% of 310,000 active | AID 463165;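 active means B-score, a plate-corrected calcium signal, over three deviations above library mean, with baseline fluorescence within five deviations of library mean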;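 further: RGS4 expression induced by doxycycline in cells with stable M3 receptor; B-score is computed from the integrated fluorescence ratio over baseline after carbachol; higher B-score means a larger calcium signal and so more RGS4 inhibition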
Target sequence (P49798 whole entry, looked up): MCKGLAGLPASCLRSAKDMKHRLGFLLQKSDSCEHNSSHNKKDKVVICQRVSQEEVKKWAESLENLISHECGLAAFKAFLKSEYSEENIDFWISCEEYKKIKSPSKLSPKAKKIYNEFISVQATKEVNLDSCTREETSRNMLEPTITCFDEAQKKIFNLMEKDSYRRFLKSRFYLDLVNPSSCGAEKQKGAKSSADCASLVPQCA
MrgX1 antag = blocks BAM8-22 activation of human MrgX1 receptor; MRGX1-HEK293 calcium flux, Fluo-4, BAM8-22 antagonism; hits give low values; AID 588676; Q96LB2; 1.3% of 310,000 active; B-score at 10 µM;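 active means calcium-response B-score plate-corrected more than 3 library SD below zero, starting fluorescence within 5 deviations, no agonist response on first addition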;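 further: peak minus trough fluorescence over baseline after final BAM8-22 challenge near maximal dose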
Target sequence (Q96LB2 whole entry, looked up): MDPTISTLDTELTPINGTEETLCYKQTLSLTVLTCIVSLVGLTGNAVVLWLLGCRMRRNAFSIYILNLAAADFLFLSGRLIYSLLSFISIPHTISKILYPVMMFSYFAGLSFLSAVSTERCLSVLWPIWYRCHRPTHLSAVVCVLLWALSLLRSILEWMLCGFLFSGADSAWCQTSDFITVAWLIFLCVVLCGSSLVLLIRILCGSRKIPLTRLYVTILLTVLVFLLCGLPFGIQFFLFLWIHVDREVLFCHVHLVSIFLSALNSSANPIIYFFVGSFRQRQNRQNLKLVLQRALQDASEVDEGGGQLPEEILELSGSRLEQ
MrgX1 PAM = allosterically activates human MrgX1 receptor signaling; MrgX1-HEK293, Fluo-4 calcium flux, FDSS; hits give high values; B-score at 10 µM; 0.63% of 310,000 active;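 active means plate-corrected calcium response at least 3 library SD above typical, normal starting fluorescence, not activating the receptor alone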;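 further: compound read alongside a low EC10 to EC30 dose of BAM8-22 agonist; peak minus trough fluorescence over baseline measured at the second addition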
Kir21 inh = blocks the mouse Kir2.1 inward-rectifier potassium channel. HEK293-Kir2.1, FluxOR thallium flux fluorescence; hits give low values. B-score at 10 µM. AID 1672. 0.85% of 310,000 active;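 active means fluorescence ratio B-score at or below minus 3 SD of library scores, with starting-brightness B-score within 2 SD, cut at about -4.2 in these data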;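 further: channel flux triggered by added potassium and thallium sulfate stimulus; B-score of peak minus minimum fluorescence over baseline after thallium stimulus; more negative B-score means stronger Kir2.1 block with less thallium influx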
RGS4 pot = potentiators or activators of RGS4. HEK293 M3R/inducible RGS4, carbachol calcium flux Fluo4; hits give low values. B-score at 10 µM. 0.92% of 310,000 active. AID 463111;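 active means B-score of the integrated calcium signal more than 4 SD below the library mean, with starting fluorescence not abnormally high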;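 further: negative B-score means reduced calcium response which marks RGS4 activation or potentiation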
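System – HEK293 FlpIn-TREx cells, stable M3R, doxycycline-inducible RGS4 · Reagent – ECmax carbachol challenge · Times – compound preincubation 20 min at room temperature before agonist · Technique – Fluo4 fluorescence kinetic imaging of calcium · Measure – B score of integrated Fluo4 ratio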
MrgX1 ag = human MrgX1 receptor agonism, primary screen; Q96LB2; MrgX1-HEK293 cells, Fluo-4 calcium fluorescence, agonist mode; hits give high values; B-score at 10 µM; 0.44% of 310,000 active;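 active means calcium response B-score plate-corrected fluorescence ratio at least 3 library SD, with starting fluorescence B-score inside 5 SD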
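System: HEK293 cells stably expressing human MrgX1 receptor; Dosing: test compound in the initial addition of three; Schedule: overnight plating, then 30 min 37 °C plus 30 min room-temperature dye loading; Detection: kinetic calcium dye fluorescence, Fluo-4 NW; Controls: per-plate positive and negative controls for Z′ factor.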
RGS4 activ val = RGS4 activation, validation assay. inhibition, % at 10 µM. shares compounds with RGS4 pot. AID 602282. 89% of 1,100 active. HEK293 M3R/RGS4 inducible, carbachol calcium flux Fluo4;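 active means inhibition above 3 SD of the buffer control wells, cut at about 41% in these data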;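 further: signal is the integrated peak-minus-minimum Fluo4 fluorescence over baseline ratio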
RGS4 act ctr = RGS4 activator counter-screen hit in non-induced cells; shares compounds with RGS4 pot; HEK293 M3R non-induced RGS4, Fluo4 calcium flux; after carbachol challenge at its EC90; inhibition, % at 10 µM; 82% of 1,100 active; AID 602283;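 active means inhibition exceeding 3 SD of buffer-only control wells, cut at about 26% in these data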;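 further: percent drop in integrated peak-minus-baseline over baseline Fluo4 ratio after carbachol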
Numbers stand for hits; - = inactive; . = no result given; ! = repeats disagree.

SMILES	RGS4 inh	MrgX1 antag	MrgX1 PAM	Kir21 inh	RGS4 pot	MrgX1 ag	RGS4 activ val	RGS4 act ctr
CCOC(=O)C1=C(C)N=C2SC(C)C(=O)N2C1c1cccc(F)c1 (stereo unspecified)	-	-	-	-	-8.1	-	-	-
CSCCC(=O)N(C)CC1CCCN(CCc2cccc(C(F)(F)F)c2)C1 (stereo unspecified)	-	-	-	-	-	-	.	.
Cc1cc(C)c2c(CN3CCN(Cc4ccc5c(c4)OCO5)CC3)cc(=O)oc2c1C	-	-	-	-	-7.7	-	76	28
NC(=O)C1CC(=O)N(c2ccc(OCC(=O)Nc3cccc(C(F)(F)F)c3)cc2)C1 (stereo unspecified)	-	-	-	-	-	-	.	.
CCCc1cc(C(=O)N2CCN(c3ccc(C(F)(F)F)cn3)CC2)sc1C	-	-	-	-	-11	-	83	56
COc1ccc(NC(=O)c2oc3ccccc3c2NC(=O)COc2ccccc2OC)c(OC)c1	-	-	-	-	-	-	.	.
Cc1cc(C)c2c(CN3CCN(Cc4ccc5c(c4)OCO5)CC3)cc(=O)oc2c1	-	-	-	-	-8.7	-	91	52
CN(C)c1ccc(NC(=O)Nc2cccc(Cl)c2)cc1	-	-	-	-	-	-	.	.
Cc1ccn(S(=O)(=O)c2ccc(C(C)(C)C)cc2)n1	-	-	-	-	-7.8	-	92	26
COc1ccccc1NC(=O)C1=C(C)Nc2nc(-c3ccc(N(C)C)cc3)nn2C1c1ccncc1 (stereo unspecified)	.	-	-	.	.	-	.	.
N#CC1=C(N)Oc2cc(O)ccc2C1c1ccccc1 (stereo unspecified)	-	-	-	-	-	-	.	.
CN(CC1CCCN(CCc2cccc(C(F)(F)F)c2)C1)C(=O)c1cc2ccccc2o1 (stereo unspecified)	-	.	.	-	-12	.	92	74
CC1O[C@@H](O[C@H](C)CC/C=C/C(=O)O)C(O)C[C@H]1O (stereo partly specified)	-	-	-	-	-	-	.	.
CSC1=NCCN1C(=O)COc1ccc2ccccc2c1	-	-	-	-	-9.5	-	-	-
Cc1ccc(S(=O)(=O)Nc2ccccc2-c2ccccc2NS(=O)(=O)c2ccc(C)cc2)cc1	-	-	-	-	-	-	.	.
CN(C)CCOC(C)(c1ccccc1)c1ccccn1 (stereo unspecified)	-	-	-	-	-	-	.	.
Cc1cccc(NS(=O)(=O)c2ccc(C(=O)N3CCN(c4ccccc4O)CC3)cc2)c1C	-	-	-	-	-8.3	-	85	70
CC(=O)NCCC(=O)Nc1nc(-c2c[nH]c3ccccc23)cs1	-	.	.	-	-	.	.	.
COc1ccc(C2(CNC(=O)c3ccccc3)CCOCC2)cc1	-	-	-	-	-	-	.	.
COc1ccc(-c2cc(C(F)(F)F)c3c(N)c(C(=O)NCCSC)sc3n2)cc1	-	-	-	-	-	-	.	.
CC(C(=O)NCC1(c2ccccc2)CCCC1)N1CCCC1 (stereo unspecified)	-	-	-	-	-7.9	-	64	84
COCC(=O)n1nc(-c2ccccc2)nc1NCc1ccc(N(C)C)cc1	-	-	-	-	-	-	.	.
COc1cc(O)c(C(CC(=O)N2CCCC2)c2ccc3c(c2)OCO3)c(OC)c1 (stereo unspecified)	-	-	-	-	-	-	.	.
O=C(Nc1ccc(Oc2ccccc2)nc1)C1CCCCN1Cc1ccc(O)cc1 (stereo unspecified)	-	-	-	-	-8.2	-	74	28
CN1CCN(CC(O)(c2ccc(Cl)cc2)c2ccc(Cl)cc2)CC1	-	-	-	-8.8	-10	-	92	65
SMILES	RGS4 inh	MrgX1 antag	MrgX1 PAM	Kir21 inh	RGS4 pot	MrgX1 ag	RGS4 activ val	RGS4 act ctr
Cc1ccc(C)c(S(=O)(=O)N2CCCC2CNC(=O)C(=O)NCCc2ccccc2)c1 (stereo unspecified)	-	-	-	-	-10	-	80	31
CC(=O)NC(Cc1ccc(F)cc1)C(=O)NC1CCN(C(=O)Nc2cccc(C)c2)CC1 (stereo unspecified)	-	-	-	-	-	-	.	.
COc1ccc(-c2nn(-c3ccccc3)cc2C(=O)Nc2nccs2)cc1	-	-	-	-	-8.7	-	68	-
OC(CN1CCN(C(c2ccccc2)c2ccccc2)CC1)c1ccc(Br)cc1 (stereo unspecified)	-	-	-	-	-13	-	92	79
COc1ccc(Br)cc1S(=O)(=O)Nc1ncccc1C	-	-	-	-	-	-	.	.
CCN(CC)CC#CCC(O)(c1ccccc1)c1ccccc1	-	-	-	-	-7.7	-	90	52
CCCCCCCn1ccc(=N)cc1	-	-	-	-	-9.2	-	69	30
COc1cccc(NC(=O)COc2coc(CN3CCN(c4ccccc4)CC3)cc2=O)c1	-	-	-	-	-	-	.	.
O=C(Nc1ccc(Cl)cc1)N(C1=NCCC1)c1ccc(OC(F)F)cc1	-	-	-	-	-10	-	92	92
CCCCCOc1ccc(N2C(=O)CC(N(O)c3ccccc3)C2=O)cc1 (stereo unspecified)	-	-	-	-	-	-	.	.
Cc1ccc(C(=O)ON=C2CCN(S(=O)(=O)c3ccccc3)CC2)cc1	-	-	-	-	-	-	.	.
Cc1ccccc1CC1(CO)CCCN(C(=O)c2ccc3ncccc3c2)C1 (stereo unspecified)	-	-	-	-	-10	-	62	84
CSc1ccc(C(=O)C2CCCN(Cc3ccc(N4CCNC4=O)cc3)C2)cc1 (stereo unspecified)	-	-	-	-	-8	-	91	57
CCOc1cccc(/C=C/c2ccc3cccc(O)c3n2)c1O	-	-	-	-	-	-	.	.
FC(F)(F)c1cccc(NCc2n[nH]c(=S)n2C2CCCCC2)c1	-	-	-	-	-8.4	-	85	52
CCCOc1cccc(C(=O)O)c1	-	-	-	-	-	-	.	.
Fc1ccc(N2CCN(C3=Nc4cccc5cccc3c45)CC2)cc1	-	-	-	-	-13	-	94	74
COc1ccc(Nc2cc3n(c(=O)n2)CCc2cc(OC)c(OC)cc2-3)cc1	-	-	-	-	-	-	.	.
CC1CCN(C(=O)CN(c2ccccc2)S(=O)(=O)N(C)C)CC1	-	-	-	-	-	-	.	.

Bioassay records: PubChem, Johns Hopkins Ion Channel Center
